# Only some compounds are listed: those with a hit (about 1.8% of all), similar ones and a draw of the others.
# SUMO1-SIM PPI – modulators of human SUMO1-mediated protein-protein interactions; SUMO1 binding to a labelled peptide, TR-FRET, 1 h; inhibition, % at 20 µM; 360,000 compounds, 0.33% hits; P63165; AID 602429; in the data active = inhibition above about 37%
# HKDC1 inh – inhibitors of human hexokinase HKDC1. Q2TB90. recombinant HKDC1, G6PDH/diaphorase resazurin coupled fluorescence. inhibition, % at 20 µM. 340,000 compounds, 0.16% hits;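 active = inhibition above about 35% when tested at 20 µM, limit read from the data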;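 also: plate controls were DMSO wells with enzyme for no effect and DMSO wells lacking enzyme for full effect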
#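 Material: recombinant HKDC1 hexokinase; Amount: HKDC1 at 5 µg/mL; Medium: Tris pH 8.0 buffer with MgCl2, Tween-20, BSA, BME; Schedule: 90 min reaction incubation at room temperature, dark; Technique: coupled resazurin fluorescence, excitation 525 nm, emission 613 nm.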
# DNMT1 block – DNMT1 (human) enzyme inhibition; DNMT1 molecular beacon, Hinp1I cleavage, fluorescence; inhibition (reported as % activation of signal), % at 10 µM; 360,000 compounds, 0.83% hits; AID 588458; in the data active = inhibition above about 50%
# Scp-1 inhibitor – Scp-1 (human) phosphatase inhibition; Q9GZU7; Recombinant Scp1, phosphopeptide, malachite green phosphate absorbance; inhibition, % at 20 µM; 340,000 compounds, 0.88% hits;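 active = inhibition above about 50% at 20 µM, limit read from the data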;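 also: plate controls were DMSO wells with enzyme for no effect and wells lacking enzyme for full effect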
#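 Material – SCP-1 phosphatase catalytic domain, residues 76-261 · Buffer or medium – Acidic Tris acetate buffer with magnesium and detergent · Also added – Phospho 17-mer peptide substrate · Compound – single 20 µM dose, 1% DMSO · Times – 45 min room-temperature reaction, 5 min colour, 30 min stabiliser · Technique – Phosphate-binding colour reagent, absorbance read at 630 nm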
# STEP block – blocks human striatal-enriched tyrosine phosphatase; P54829; recombinant STEP, OMFP fluorogenic substrate, fluorescence; inhibition, % at 20 µM; 360,000 compounds, 0.25% hits;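 active = inhibition at 20 µM, scaled per plate between control wells, above about 37%, limit read from the data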;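 also: 0% = DMSO with enzyme and substrate and 100% = substrate only without enzyme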
# Target sequence (P54829 whole entry, looked up): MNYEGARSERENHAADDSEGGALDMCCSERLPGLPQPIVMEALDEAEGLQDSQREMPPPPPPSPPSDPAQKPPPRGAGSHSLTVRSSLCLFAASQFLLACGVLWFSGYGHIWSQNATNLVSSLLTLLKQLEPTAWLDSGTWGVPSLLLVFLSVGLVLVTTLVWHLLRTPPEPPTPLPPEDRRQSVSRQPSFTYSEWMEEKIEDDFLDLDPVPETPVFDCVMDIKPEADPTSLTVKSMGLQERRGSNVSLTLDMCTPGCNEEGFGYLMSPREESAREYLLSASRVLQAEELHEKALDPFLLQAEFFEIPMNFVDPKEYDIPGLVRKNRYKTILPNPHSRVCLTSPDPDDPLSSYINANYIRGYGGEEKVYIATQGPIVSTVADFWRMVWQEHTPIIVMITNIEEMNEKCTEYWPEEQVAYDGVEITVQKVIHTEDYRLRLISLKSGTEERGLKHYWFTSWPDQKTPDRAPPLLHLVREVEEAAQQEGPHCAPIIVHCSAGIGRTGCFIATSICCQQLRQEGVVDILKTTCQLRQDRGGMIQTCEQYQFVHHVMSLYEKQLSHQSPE
#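 material = STEP tyrosine phosphatase | reagent = fluorogenic phosphatase substrate OMFP at 25 µM final | doses = single compound dose of 20 µM, 1% DMSO final | schedule = 20 min reaction, room temperature, in the dark | measured by = fluorescence, 480/540 nm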
# LMPTP inh – LMPTP (human) inhibition; P24666; recombinant LMPTP-A, OMFP fluorogenic substrate, fluorescence intensity; inhibition, % at 20 µM; 360,000 compounds, 0.22% hits; AID 651560;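 active = compounds that cut the enzyme signal by at least half of the control window in the single-dose screen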;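 also: plate controls were DMSO wells with enzyme plus substrate for no effect and substrate without enzyme for full effect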
#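 Test system: LMPTP-A, protein tyrosine phosphatase of low molecular weight; Input: 0.625 nM enzyme; Incubation: 50 min dark incubation at room temperature; Signal: endpoint fluorescence intensity from OMFP dephosphorylation; Read-out basis: % inhibition versus control wells.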
# * hit, by the source's call; . = no result given; + = active, no number.
SMILES,SUMO1-SIM PPI,HKDC1 inh,DNMT1 block,Scp-1 inhibitor,STEP block,LMPTP inh
CC1CCN(Cc2nc(-c3ccccc3)no2)CC1,50*,-2,-2,-11,-4,-1
COc1ccc(CNC(=O)COC(=O)Cc2ccc(Br)cc2)cc1,0,-1,-4,-5,2,0
COC(=O)/C(=C\Nc1ccc(Cl)cc1Cl)NC(=O)c1ccc(OC)cc1,40*,-1,-1,-10,2,3
CC1CCCC(NC(=O)COC(=O)c2cc(=O)[nH]c3ccccc23)C1C (stereo not drawn),-15,-2,2,-4,-1,0
OC(c1ccccc1)c1ncc(-c2cccc(C(F)(F)F)c2)[nH]1 (stereo not drawn),-1,.,5,.,-3,1
COCCOC(=O)c1[nH]c2c(c1C)C(=O)CC(c1ccccc1)C2 (stereo not drawn),0,0,0,-2,2,0
Cc1c(C(=O)OCCOC(C)C)[nH]c2c1C(=O)CC(c1ccco1)C2 (stereo not drawn),15,3,32,49,1,59*
CC1CN(C(=O)COC(=O)c2ccc(C#N)cc2)CC(C)O1 (stereo not drawn),2,-4,1,-4,0,-1
COc1ccc(C(O)c2ncc(-c3ccccc3F)[nH]2)cc1 (stereo not drawn),12,.,51*,.,1,0
Cc1nc2nc3c(c(=O)n2[nH]1)CCC3,2,-2,3,-2,3,-1
Cc1noc(C)c1S(=O)(=O)Nc1ccc2c(c1)C(=O)N([C@H](C)CO)C[C@H](C)[C@@H](CN(C)C(=O)Nc1ccc3c(c1)OCO3)O2,1,4,12,76*,-3,-1
O=C(N/N=C/c1ccc([N+](=O)[O-])s1)c1ccncc1,-28,5,-9,-7,3,-1
Cc1ccc(-c2noc(CN(C)C(=O)c3ccc(Br)o3)n2)cc1,3,-3,3,-15,-2,0
O=C(Nc1nc2ccsc2c(=O)s1)c1ccco1,39*,-1,44,54*,8,0
O=C(CS(=O)(=O)Cc1ccccc1)Nc1ccc(S(=O)(=O)N2CCOCC2)cc1,2,-5,2,-5,-2,-1
CC(C)(C)c1ccc(C(=O)CCC(=O)OCC(=O)NCCc2ccc(S(N)(=O)=O)cc2)cc1,3,-3,-4,-6,-2,1
CCN1/C(=C/c2cccc[n+]2C)Sc2ccc(OC)cc21,-43,-7,1,109*,-1,2
CCC(=O)N1CCC1(C)C(=O)NCc1ccc(SC)cc1 (stereo not drawn),3,.,4,.,-4,-1
CN(C)N1C(N)=C(C#N)C(c2cccnc2)C2=C1CCCC2=O (stereo not drawn),0,15,-1,-1,-4,-3
Fc1ccc(C2=CC(c3ccc(Br)o3)n3ncnc3N2)cc1 (stereo not drawn),-16,1,19,4,-8,12
Cc1ccnc(NC(c2cccnc2)c2ccc3cccnc3c2O)c1 (stereo not drawn),-12,-34,-2,-13,9,54*
CCC(C)C(=O)OCC1(c2ccc(C)cc2OC(=O)C(C)C)CO1 (stereo not drawn),3,-4,12,53*,0,-1
Cc1ccccc1CN1C(=O)c2ccccc2S1(=O)=O,44*,-7,-2,-4,0,-1
CCc1cccc(NC(=O)c2ccc(CNc3c(N4CCCC4)c(=O)c3=O)cc2)c1,49*,-5,-3,-4,3,2
CN(C)CCCn1c2c3ccccc3ccc2c2oc(=O)c3ccccc3c21,-142,16,77*,10,4,2
CCN(CC)C1=CC2=CC(=C(C#N)C#N)CCC2CC1 (stereo not drawn),17,-9,+,1,-231,4
CCN(Cc1ccc(Br)s1)C(=O)CSc1nnc(C2CC2)n1C1CC1,0,.,1,.,0,-2

# From PubChem
